Assay results taken from ChEMBL document CHEMBL1140914, “Synthesis and in vitro and in vivo evaluation of 18F-labeled positron emission tomography (PET) ligands for imaging the vesicular acetylcholine transporter” (J Med Chem, 2009).

Tests used:
[1] = biological target: T1, Vesicular acetylcholine transporter (Homo sapiens, UniProt Q16572); experiment: Displacement of [3H]vesamicol from human vesicular acetylcholine transporter expressed in rat PC12 cells by liquid scintillation spectrometry; assay type: cell-based, PC-12
T1 sequence (Q16572 whole entry): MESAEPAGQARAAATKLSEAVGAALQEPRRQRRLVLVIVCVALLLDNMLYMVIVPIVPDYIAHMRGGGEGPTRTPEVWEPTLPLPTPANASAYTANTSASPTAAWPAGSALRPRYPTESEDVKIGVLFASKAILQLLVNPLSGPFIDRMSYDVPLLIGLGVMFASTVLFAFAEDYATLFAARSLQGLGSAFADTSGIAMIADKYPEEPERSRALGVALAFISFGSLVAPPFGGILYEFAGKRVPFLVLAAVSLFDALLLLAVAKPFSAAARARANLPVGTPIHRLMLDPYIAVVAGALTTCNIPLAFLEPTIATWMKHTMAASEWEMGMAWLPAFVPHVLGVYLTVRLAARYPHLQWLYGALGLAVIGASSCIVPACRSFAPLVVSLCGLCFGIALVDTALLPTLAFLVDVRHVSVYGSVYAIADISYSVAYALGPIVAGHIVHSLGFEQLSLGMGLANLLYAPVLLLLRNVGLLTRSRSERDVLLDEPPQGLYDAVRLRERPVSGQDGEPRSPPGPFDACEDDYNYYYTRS

[2] = biological target: Sigma non-opioid intracellular receptor 1 (Cavia porcellus, UniProt Q60492); experiment: Displacement of [3H](+)-pentazocine from sigma1 receptor in guinea pig brain membrane by liquid scintillation counting; assay type: cell membranes
Sigma non-opioid intracellular receptor 1, sequence (Q60492 whole entry): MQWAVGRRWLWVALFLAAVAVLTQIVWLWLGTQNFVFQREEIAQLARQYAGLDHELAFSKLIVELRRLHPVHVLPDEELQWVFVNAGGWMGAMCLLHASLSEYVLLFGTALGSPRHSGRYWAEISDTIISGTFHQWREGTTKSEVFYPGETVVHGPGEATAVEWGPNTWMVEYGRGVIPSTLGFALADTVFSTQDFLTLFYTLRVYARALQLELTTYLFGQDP

[3] = Displacement of [3H]DTG from sigma2 receptor in rat liver membrane; assay type: cell membranes
Method in brief: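 Rat liver membrane homogenate (~300 μg protein) incubated 2 h at room temperature with ~5 nM [3H]DTG plus 1 μM (+)-pentazocine to mask σ1 sites. Haloperidol 10 μM defines nonspecific binding. Filtered and counted.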

[4] = Selectivity ratio of Ki for human vesicular acetylcholine transporter to Ki for sigma1 receptor in guinea pig brain membrane; assay type: cell membranes
Lung [5] = experiment: Drug uptake in Sprague-Dawley rat lung at 25 to 35 uCi, iv after 5 mins postinjection by […]; assay type: ADME, organism-based; conditions: in vivo
Method in brief: (§1)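 Mature male Sprague-Dawley rats (250–400 g) under 2–3% isoflurane got 25–35 μCi tracer in 100–150 μL saline via tail vein. Groups of at least 4 were euthanized at 5 min, 30 min, 1 h or 2 h. Brain was dissected into regions, and tissues were weighed and gamma counted against an injectate standard. Values are %ID/g, mean ± SD.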

Lung [6] = experiment: Drug uptake in Sprague-Dawley rat lung at 25 to 35 uCi, iv after 30 mins postinjection by […]; assay type: ADME, organism-based; conditions: in vivo, 0.5 h; method in brief: as §1
Lung [7] = experiment: Drug uptake in Sprague-Dawley rat lung at 25 to 35 uCi, iv after 1 hr postinjection by […]; assay type: ADME, organism-based; conditions: in vivo; method in brief: as §1
Lung [8] = experiment: Drug uptake in Sprague-Dawley rat lung at 25 to 35 uCi, iv after 2 hrs postinjection by […]; assay type: ADME, organism-based; conditions: in vivo; method in brief: as §1
Heart [9] = experiment: Drug uptake in Sprague-Dawley rat heart at 25 to 35 uCi, iv after 5 mins postinjection by […]; assay type: ADME, organism-based; conditions: in vivo; method in brief: as §1
Heart [10] = experiment: Drug uptake in Sprague-Dawley rat heart at 25 to 35 uCi, iv after 30 mins postinjection by […]; assay type: ADME, organism-based; conditions: in vivo, 0.5 h; method in brief: as §1
Heart [11] = experiment: Drug uptake in Sprague-Dawley rat heart at 25 to 35 uCi, iv after 1 hr postinjection by […]; assay type: ADME, organism-based; conditions: in vivo; method in brief: as §1
Heart [12] = experiment: Drug uptake in Sprague-Dawley rat heart at 25 to 35 uCi, iv after 2 hrs postinjection by […]; assay type: ADME, organism-based; conditions: in vivo; method in brief: as §1
Muscle tissue [13] = experiment: Drug uptake in Sprague-Dawley rat muscle at 25 to 35 uCi, iv after 5 mins postinjection by […]; assay type: ADME, organism-based; conditions: in vivo; method in brief: as §1
Muscle tissue [14] = experiment: Drug uptake in Sprague-Dawley rat muscle at 25 to 35 uCi, iv after 30 mins postinjection by […]; assay type: ADME, organism-based; conditions: in vivo, 0.5 h; method in brief: as §1
Muscle tissue [15] = experiment: Drug uptake in Sprague-Dawley rat muscle at 25 to 35 uCi, iv after 1 hr postinjection by […]; assay type: ADME, organism-based; conditions: in vivo; method in brief: as §1
Muscle tissue [16] = experiment: Drug uptake in Sprague-Dawley rat muscle at 25 to 35 uCi, iv after 2 hrs postinjection by […]; assay type: ADME, organism-based; conditions: in vivo; method in brief: as §1
[17] = Drug uptake in Sprague-Dawley rat fat at 25 to 35 uCi, iv after 5 mins postinjection by […]; assay type: ADME, organism-based, Adipose tissue; conditions: in vivo; method in brief: as §1
[18] = Drug uptake in Sprague-Dawley rat fat at 25 to 35 uCi, iv after 30 mins postinjection by […]; assay type: ADME, organism-based, Adipose tissue; conditions: in vivo, 0.5 h; method in brief: as §1
[19] = Drug uptake in Sprague-Dawley rat fat at 25 to 35 uCi, iv after 1 hr postinjection by […]; assay type: ADME, organism-based, Adipose tissue; conditions: in vivo; method in brief: as §1
[20] = Drug uptake in Sprague-Dawley rat fat at 25 to 35 uCi, iv after 2 hrs postinjection by […]; assay type: ADME, organism-based, Adipose tissue; conditions: in vivo; method in brief: as §1
Liver [21] = experiment: Drug uptake in Sprague-Dawley rat liver at 25 to 35 uCi, iv after 5 mins postinjection by […]; assay type: ADME, organism-based; conditions: in vivo; method in brief: as §1
Liver [22] = experiment: Drug uptake in Sprague-Dawley rat liver at 25 to 35 uCi, iv after 30 mins postinjection by […]; assay type: ADME, organism-based; conditions: in vivo, 0.5 h; method in brief: as §1
Liver [23] = experiment: Drug uptake in Sprague-Dawley rat liver at 25 to 35 uCi, iv after 1 hr postinjection by […]; assay type: ADME, organism-based; conditions: in vivo; method in brief: as §1
Liver [24] = experiment: Drug uptake in Sprague-Dawley rat liver at 25 to 35 uCi, iv after 2 hrs postinjection by […]; assay type: ADME, organism-based; conditions: in vivo; method in brief: as §1
Kidney [25] = experiment: Drug uptake in Sprague-Dawley rat kidney at 25 to 35 uCi, iv after 5 mins postinjection by […]; assay type: ADME, organism-based; conditions: in vivo; method in brief: as §1
Kidney [26] = experiment: Drug uptake in Sprague-Dawley rat kidney at 25 to 35 uCi, iv after 30 mins postinjection by […]; assay type: ADME, organism-based; conditions: in vivo, 0.5 h; method in brief: as §1
Kidney [27] = experiment: Drug uptake in Sprague-Dawley rat kidney at 25 to 35 uCi, iv after 1 hr postinjection by […]; assay type: ADME, organism-based; conditions: in vivo; method in brief: as §1
Kidney [28] = experiment: Drug uptake in Sprague-Dawley rat kidney at 25 to 35 uCi, iv after 2 hrs postinjection by […]; assay type: ADME, organism-based; conditions: in vivo; method in brief: as §1
Bone [29] = experiment: Drug uptake in Sprague-Dawley rat bone at 25 to 35 uCi, iv after 5 mins postinjection by […]; assay type: ADME, organism-based, Bone element; conditions: in vivo; method in brief: as §1
Bone [30] = experiment: Drug uptake in Sprague-Dawley rat bone at 25 to 35 uCi, iv after 30 mins postinjection by […]; assay type: ADME, organism-based, Bone element; conditions: in vivo, 0.5 h; method in brief: as §1
Bone [31] = experiment: Drug uptake in Sprague-Dawley rat bone at 25 to 35 uCi, iv after 1 hr postinjection by […]; assay type: ADME, organism-based, Bone element; conditions: in vivo; method in brief: as §1
Bone [32] = experiment: Drug uptake in Sprague-Dawley rat bone at 25 to 35 uCi, iv after 2 hrs postinjection by […]; assay type: ADME, organism-based, Bone element; conditions: in vivo; method in brief: as §1
Brain [33] = experiment: Drug uptake in Sprague-Dawley rat brain at 25 to 35 uCi, iv after 5 mins postinjection by […]; assay type: ADME, organism-based; conditions: in vivo; method in brief: as §1
Brain [34] = experiment: Drug uptake in Sprague-Dawley rat brain at 25 to 35 uCi, iv after 30 mins postinjection by […]; assay type: ADME, organism-based; conditions: in vivo, 0.5 h; method in brief: as §1
Brain [35] = experiment: Drug uptake in Sprague-Dawley rat brain at 25 to 35 uCi, iv after 1 hr postinjection by […]; assay type: ADME, organism-based; conditions: in vivo; method in brief: as §1
Brain [36] = experiment: Drug uptake in Sprague-Dawley rat brain at 25 to 35 uCi, iv after 2 hrs postinjection by […]; assay type: ADME, organism-based; conditions: in vivo; method in brief: as §1
Blood [37] = experiment: Drug uptake in Sprague-Dawley rat blood at 25 to 35 uCi, iv after 5 mins postinjection by […]; assay type: ADME, organism-based; conditions: in vivo; method in brief: as §1
Blood [38] = experiment: Drug uptake in Sprague-Dawley rat blood at 25 to 35 uCi, iv after 30 mins postinjection by […]; assay type: ADME, organism-based; conditions: in vivo, 0.5 h; method in brief: as §1
Blood [39] = experiment: Drug uptake in Sprague-Dawley rat blood at 25 to 35 uCi, iv after 1 hr postinjection by […]; assay type: ADME, organism-based; conditions: in vivo; method in brief: as §1

O=C(c1ccccc1)C1CCN([C@@H]2Cc3ccccc3C[C@H]2O)CC1 (racemic)
Ki [1]: 4.3 nM
Ki [2]: 220 nM
Ki [3]: 320 nM
Ratio Ki [4]: 51

O=C(c1ccc(Br)cc1)C1CCN([C@@H]2Cc3ccccc3C[C@H]2O)CC1 (racemic)
Ki [1]: 0.25 nM
Ki [2]: 298 nM
Ki [3]: 593 nM
Ratio Ki [4]: 1190

O=C(c1ccc([N+](=O)[O-])cc1)C1CCN([C@@H]2Cc3ccccc3C[C@H]2O)CC1 (racemic)
Ki [1]: 0.48 nM

O=C(c1ccc([18F])cc1)C1CCN([C@@H]2Cc3ccccc3C[C@H]2O)CC1 (racemic)
Drug uptake (Lung [5]): 1.389 % ID/g
Drug uptake (Lung [6]): 0.553 % ID/g
Drug uptake (Lung [7]): 0.346 % ID/g
Drug uptake (Lung [8]): 0.223 % ID/g
Drug uptake (Heart [9]): 0.328 % ID/g
Drug uptake (Heart [10]): 0.141 % ID/g
Drug uptake (Heart [11]): 0.094 % ID/g
Drug uptake (Heart [12]): 0.056 % ID/g
Drug uptake (Muscle tissue [13]): 0.079 % ID/g
Drug uptake (Muscle tissue [14]): 0.071 % ID/g
Drug uptake (Muscle tissue [15]): 0.076 % ID/g
Drug uptake (Muscle tissue [16]): 0.047 % ID/g
Drug uptake [17]: 0.088 % ID/g
Drug uptake [18]: 0.177 % ID/g
Drug uptake [19]: 0.196 % ID/g
Drug uptake [20]: 0.173 % ID/g
Drug uptake (Liver [21]): 1.939 % ID/g
Drug uptake (Liver [22]): 1.504 % ID/g
Drug uptake (Liver [23]): 1.402 % ID/g
Drug uptake (Liver [24]): 1.188 % ID/g
Drug uptake (Kidney [25]): 1.644 % ID/g
Drug uptake (Kidney [26]): 1.042 % ID/g
Drug uptake (Kidney [27]): 0.99 % ID/g
Drug uptake (Kidney [28]): 0.853 % ID/g
Drug uptake (Bone [29]): 0.307 % ID/g
Drug uptake (Bone [30]): 0.445 % ID/g
Drug uptake (Bone [31]): 0.623 % ID/g
Drug uptake (Bone [32]): 0.739 % ID/g
Drug uptake (Brain [33]): 0.606 % ID/g
Drug uptake (Brain [34]): 0.153 % ID/g
Drug uptake (Brain [35]): 0.095 % ID/g
Drug uptake (Brain [36]): 0.059 % ID/g
Drug uptake (Blood [37]): 0.122 % ID/g
Drug uptake (Blood [38]): 0.071 % ID/g
Drug uptake (Blood [39]): 0.043 % ID/g
